Measurements taken from article PMC12217772 (Nature Communications, 2025).
Where “and” joins values, the source holds several entries; their conditions need not be identical. Equal values may be shown once.

What was measured:
[1] = molecular target: CP-AMPARs (Rattus norvegicus, UniProt P19491); assay: Whole-cell recordings, other NMDAR channel blockers on CP-AMPARs; assay type: cell-based; conditions: for Inhibitory effect on CP-AMPARs at hundreds of micromolar concentrations: hundreds of micromolar (10 and 100 µM shown in Fig. S1), 10 mM glutamate
[2] = molecular target: GluA2(Q) (Rattus norvegicus, UniProt P19491); assay: Whole-cell patch-clamp, glutamate-induced currents, GluA2; assay type: cell-based; conditions: 500 µM memantine, 10 mM glutamate, no auxiliary subunit, no CTZ
Procedure, shortened: (§1)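 HEK-293T cells were transfected with GluA2(Q), GluA2(Q)/γ2 or GluA2(Q)/γ8 plus GFP, replated in NBQX medium, and recorded 24–48 h later. Whole-cell clamp at −60 mV, room temperature; CsF/CsCl/EGTA internal and NaCl/KCl/CaCl2/HEPES external, both pH 7.4. […] IC50 came from a Hill fit of steady-state inhibition; ≥3 recordings from ≥3 days.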

[3] = molecular target: GluA2(Q)/γ2 (UniProt P19491+Q9Y698, E306D/I257V/N307S/S313A); assay: as above; assay type: cell-based, rat; conditions: 10 mM glutamate
Procedure, shortened: as §1

[4] = molecular target: GluA2(Q)/γ8 (UniProt P19491+Q8WXS5); assay: as above; assay type: cell-based, rat; conditions: 500 µM memantine, 10 mM glutamate
Procedure, shortened: as §1

[5] = molecular target: GluA2(Q) in the presence of CTZ (Rattus norvegicus, UniProt P19491); assay: Whole-cell patch-clamp, GluA2; assay type: cell-based; conditions: 500 µM memantine, 100 μM CTZ, 10 mM glutamate
[6] = molecular target: GluA2(R)/γ2 (Rattus norvegicus, UniProt P19491, Q607R); assay: Whole-cell patch-clamp, glutamate-induced currents, CI-AMPAR GluA2; assay type: cell-based; conditions: 10 mM glutamate
[7] = molecular target: GluA1/γ2 (Homo sapiens, UniProt P42261); assay: Whole-cell patch-clamp, glutamate-induced currents, GluA1/γ2; assay type: cell-based
Sequence of GluA1/γ2 (P42261 19-906, species assumed): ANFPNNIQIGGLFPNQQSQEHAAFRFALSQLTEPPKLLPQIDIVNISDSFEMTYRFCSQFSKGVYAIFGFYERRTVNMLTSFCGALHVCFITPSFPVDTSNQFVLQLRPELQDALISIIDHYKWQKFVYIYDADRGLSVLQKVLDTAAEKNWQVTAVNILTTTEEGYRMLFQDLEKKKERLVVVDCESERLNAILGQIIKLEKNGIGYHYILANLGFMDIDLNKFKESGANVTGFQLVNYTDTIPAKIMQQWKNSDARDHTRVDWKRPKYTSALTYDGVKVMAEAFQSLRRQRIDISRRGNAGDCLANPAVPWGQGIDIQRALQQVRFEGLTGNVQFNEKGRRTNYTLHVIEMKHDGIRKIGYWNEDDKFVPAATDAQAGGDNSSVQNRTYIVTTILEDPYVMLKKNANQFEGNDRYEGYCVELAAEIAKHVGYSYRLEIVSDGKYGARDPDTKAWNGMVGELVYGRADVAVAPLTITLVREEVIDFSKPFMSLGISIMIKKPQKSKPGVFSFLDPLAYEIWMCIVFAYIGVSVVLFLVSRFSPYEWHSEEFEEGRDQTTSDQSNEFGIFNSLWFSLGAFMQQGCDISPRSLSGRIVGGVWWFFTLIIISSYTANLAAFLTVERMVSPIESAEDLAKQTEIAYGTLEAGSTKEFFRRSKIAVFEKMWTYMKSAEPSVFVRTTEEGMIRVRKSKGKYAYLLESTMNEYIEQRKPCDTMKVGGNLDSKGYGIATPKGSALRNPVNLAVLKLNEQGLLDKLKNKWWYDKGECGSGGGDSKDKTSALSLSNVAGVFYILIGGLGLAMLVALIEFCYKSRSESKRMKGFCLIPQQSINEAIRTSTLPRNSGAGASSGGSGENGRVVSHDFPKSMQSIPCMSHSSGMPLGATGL
Sequence of GluA1/γ2 (Q9Y698 whole entry partner, species assumed): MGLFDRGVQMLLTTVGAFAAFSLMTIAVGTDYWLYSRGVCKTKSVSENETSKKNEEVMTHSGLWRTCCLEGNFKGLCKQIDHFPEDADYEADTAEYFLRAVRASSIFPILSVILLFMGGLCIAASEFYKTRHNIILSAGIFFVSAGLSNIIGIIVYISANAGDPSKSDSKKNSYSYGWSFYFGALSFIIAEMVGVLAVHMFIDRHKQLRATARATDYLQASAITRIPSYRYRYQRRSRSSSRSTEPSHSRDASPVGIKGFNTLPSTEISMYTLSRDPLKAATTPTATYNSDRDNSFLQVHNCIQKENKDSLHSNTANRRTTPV
Procedure, shortened: (§2)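 HEK-293T cells at 40–50% confluency were lipofectamine-transfected with GluA1, or GluA1 plus GluA2(R), co-transfected with γ2 or γ8 and GFP. Cells were replated after 4–6 h in NBQX-containing medium and recorded 24–48 h post-transfection. […] IC50 came from a Hill fit of steady-state current inhibition versus concentration; ≥3 recordings over ≥3 days.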

[8] = molecular target: GluA1/γ8 (Homo sapiens, UniProt P42261); assay: Whole-cell patch-clamp, glutamate-induced currents, GluA1/γ8; assay type: cell-based
Sequence of GluA1/γ8 (P42261 19-906, species assumed): as the sequence (P42261 19-906, species assumed) above
Sequence of GluA1/γ8 (Q8WXS5 whole entry partner, species assumed): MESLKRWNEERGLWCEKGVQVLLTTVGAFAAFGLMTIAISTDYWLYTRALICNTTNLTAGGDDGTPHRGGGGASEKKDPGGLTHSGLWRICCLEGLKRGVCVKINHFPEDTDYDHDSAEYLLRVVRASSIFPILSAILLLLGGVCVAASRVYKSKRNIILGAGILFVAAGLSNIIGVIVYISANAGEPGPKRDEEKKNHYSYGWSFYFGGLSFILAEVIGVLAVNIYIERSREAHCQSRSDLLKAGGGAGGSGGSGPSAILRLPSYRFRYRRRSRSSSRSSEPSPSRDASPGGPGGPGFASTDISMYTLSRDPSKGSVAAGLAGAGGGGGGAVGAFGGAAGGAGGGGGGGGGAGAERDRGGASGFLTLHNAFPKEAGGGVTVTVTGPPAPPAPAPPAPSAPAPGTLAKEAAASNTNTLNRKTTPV
Procedure, shortened: as §2

[9] = molecular target: GluA1-GluA2(R)/γ2 (UniProt P19491+P42261, Q607R); assay: Whole-cell patch-clamp, co-expression of GluA1 and GluA2; assay type: cell-based
Procedure, shortened: as §2

[10] = molecular target: GluA2(Q) subunit of GluA2-γ2EM (rat) (UniProt P19491); assay: cryo-EM structure

Molecule: C[C@]12N[C@H](Cc3ccccc31)c1ccccc12 [MK801]
- Inhibition of CP-AMPARs in the concentration range where they inhibit NMDARs [1]: do not show significant inhibition
- Inhibitory effect on CP-AMPARs at hundreds of micromolar concentrations [1]: minimal inhibitory effect

Molecule: CNC1(c2ccccc2Cl)CCCCC1=O (stereo not drawn) [ketamine]
- Inhibition of CP-AMPARs in the concentration range where they inhibit NMDARs [1]: do not show significant inhibition
- Inhibitory effect on CP-AMPARs at hundreds of micromolar concentrations [1]: minimal inhibitory effect

Molecule: CC12CC3CC(C)(C1)CC(N)(C3)C2 [memantine, Memantine]
- Inhibition of whole-cell currents of GluA2(Q) in isolation [2]: did not show any significant inhibition
- Effect on peak and steady-state currents of GluA2(Q)/γ2 ([3]; 500 µM memantine): inhibited
- IC50 ([3]; IC50 for memantine inhibition of GluA2(Q)/γ2, HEK-293 cells, steady-state current, −60 mV): 49.3 µM and 49 µM
- Effect on peak and steady-state currents of GluA2(Q)/γ8 [4]: inhibited
- Effect on steady-state currents of GluA2(Q) with CTZ [5]: showed inhibition of the steady-state currents
- Inhibitory effect on GluA2(R)/γ2 at 500 µM ([6]; 500 µM memantine): only a minor inhibitory effect
- Inhibition of GluA2(R)/γ2 currents at saturating concentrations ([6]; saturating concentrations of memantine): only partial inhibition
- IC50 [7]: 15 ± 2 µM
- IC50 [8]: 10 ± 2 µM
- IC50 [9]: 697 ± 149 µM

Molecule: GluA2(Q) subunit of GluA2-γ2EM (from UniProt P19491-2 22-883) (receptor)
- stoichiometry N [10]: 4
